# From PMC3361572 (Chemistry & biology, 2012)
# Key:
# ABHD6 [1] = biological target: T1, ABHD6 (Rattus norvegicus, UniProt Q5XI64); experiment: competitive ABPP, rat brain membrane proteome; format: biochemical; conditions: rat brain serine hydrolase activities, full ABPP gel
# T1 sequence (Q5XI64 1-337): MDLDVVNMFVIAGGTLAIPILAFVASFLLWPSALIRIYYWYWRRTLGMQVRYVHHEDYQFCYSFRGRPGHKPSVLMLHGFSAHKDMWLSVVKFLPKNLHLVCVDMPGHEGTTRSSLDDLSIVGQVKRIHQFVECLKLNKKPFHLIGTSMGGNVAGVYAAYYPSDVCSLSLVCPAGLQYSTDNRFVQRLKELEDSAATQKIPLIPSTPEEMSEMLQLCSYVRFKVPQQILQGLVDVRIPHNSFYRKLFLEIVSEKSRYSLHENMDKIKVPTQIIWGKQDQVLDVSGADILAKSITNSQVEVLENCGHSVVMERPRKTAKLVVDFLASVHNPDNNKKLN
# In short: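 Brain (mouse or rat) or mouse lung proteomes were preincubated with the test compound, then treated with the serine hydrolase probe FP-Rh. Samples were separated by SDS-PAGE and read by in-gel fluorescence scanning. Inhibition was taken as reduced FP-Rh labelling of MAGL, ABHD6, FAAH or CES bands, and IC50 values were calculated from quantified gel bands. Three independent experiments.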
# hMAGL = biological target: T2, hMAGL (Homo sapiens, UniProt Q99685); experiment: competitive ABPP, proteomes of transiently transfected HEK293T cells; format: biochemical; conditions: read-out: IC50 (95% CI), human MAGL, transfected HEK293T cell proteome
# T2 sequence (Q99685 1-303): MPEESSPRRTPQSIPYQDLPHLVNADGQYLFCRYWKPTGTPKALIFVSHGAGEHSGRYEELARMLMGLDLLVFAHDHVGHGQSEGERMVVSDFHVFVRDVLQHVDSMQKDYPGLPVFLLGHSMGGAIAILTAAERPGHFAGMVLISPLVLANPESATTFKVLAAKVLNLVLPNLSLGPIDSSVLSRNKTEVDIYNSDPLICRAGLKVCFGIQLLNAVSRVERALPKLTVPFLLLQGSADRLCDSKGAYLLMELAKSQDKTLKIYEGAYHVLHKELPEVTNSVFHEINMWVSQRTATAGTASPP
# MAGL [2] = biological target: T3, MAGL (Mus musculus, UniProt O35678); experiment: 2-AG substrate assay in mouse brain proteomes; format: biochemical
# T3 sequence (O35678 1-303): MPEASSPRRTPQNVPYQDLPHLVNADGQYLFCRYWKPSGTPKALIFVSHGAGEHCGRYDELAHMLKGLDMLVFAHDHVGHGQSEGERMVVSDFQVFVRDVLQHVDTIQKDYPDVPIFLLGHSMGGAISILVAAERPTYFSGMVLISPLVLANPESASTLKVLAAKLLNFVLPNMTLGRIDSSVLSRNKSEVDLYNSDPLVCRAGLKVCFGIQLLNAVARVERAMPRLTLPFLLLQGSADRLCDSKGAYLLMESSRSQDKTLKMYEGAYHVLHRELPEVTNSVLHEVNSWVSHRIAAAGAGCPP
# FAAH [3] = biological target: T4, FAAH (Mus musculus, UniProt O08914); experiment: competitive ABPP of brain from inhibitor-treated mice; format: in vivo
# T4 sequence (O08914 1-579): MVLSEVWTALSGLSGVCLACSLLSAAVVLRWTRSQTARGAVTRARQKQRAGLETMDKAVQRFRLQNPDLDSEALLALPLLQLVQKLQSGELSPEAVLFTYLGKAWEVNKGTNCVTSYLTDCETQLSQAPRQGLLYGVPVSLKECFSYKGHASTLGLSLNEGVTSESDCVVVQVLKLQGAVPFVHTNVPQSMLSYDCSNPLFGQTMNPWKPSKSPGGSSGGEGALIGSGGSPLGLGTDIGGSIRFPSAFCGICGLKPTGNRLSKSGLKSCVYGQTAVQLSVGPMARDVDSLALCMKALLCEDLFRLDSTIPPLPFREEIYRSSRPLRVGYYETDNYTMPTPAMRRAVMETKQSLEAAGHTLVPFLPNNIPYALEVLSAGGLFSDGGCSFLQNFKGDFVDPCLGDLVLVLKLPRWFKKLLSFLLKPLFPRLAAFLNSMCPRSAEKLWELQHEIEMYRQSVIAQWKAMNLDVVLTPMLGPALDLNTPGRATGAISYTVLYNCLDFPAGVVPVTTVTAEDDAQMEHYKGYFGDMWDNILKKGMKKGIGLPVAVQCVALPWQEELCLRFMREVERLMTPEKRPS
# [4] = system: brain 2-AG, AA, AEA, PEA, OEA; experiment: brain lipid profile of inhibitor-treated mice; format: in vivo, mouse
# MAGL [5] = biological target: T3, MAGL; experiment: 2-AG hydrolytic activity of brain tissue from treated mice; format: in vivo; conditions: KML29-treated mice, 1–40 mg kg^−1 p.o.
# FAAH [6] = biological target: T4, FAAH; experiment: AEA hydrolytic activity of brain tissue from treated mice; format: in vivo; conditions: KML29-treated mice, 1–40 mg kg^−1 p.o.
# In short: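 C57Bl/6 mice were dosed orally with the test compound (1–40 mg kg−1) or vehicle. The compound was dissolved in PEG by prolonged sonication and mild heating. Mice were killed after 4 h. Brain was analysed for 2-AG, AA, AEA, PEA and OEA, and brain proteomes for residual AEA and 2-AG hydrolysis (substrate assay). n = 3 mice/group, means ± SEM, compared with vehicle-treated mice.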
# MAGL [7] = biological target: T3, MAGL; experiment: gel-based ABPP of peripheral tissues from inhibitor-treated mice; format: in vivo; conditions: 1 mg kg^−1 p.o., 4 h, liver, lung, spleen
# ABHD6 [8] = biological target: T1, ABHD6; experiment: competitive ABPP of brain from KML29-treated rats; format: in vivo; conditions: Wistar rats, 1–40 mg kg^−1 i.p., 4 h
# In short: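 Wistar rats were injected i.p. with the test compound (1–40 mg kg−1) or vehicle. Vehicle was saline:emulphor:ethanol 18:1:1, with prolonged sonication and mild heating to dissolve. Rats were killed at 4 h. Brain, liver, lung and spleen proteomes were labelled with FP-Rh, separated by SDS-PAGE and scanned for in-gel fluorescence. Inhibition was scored as reduced probe labelling. n = 3 rats/group.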
# [9] = system: brain 2-AG, AA, AEA, PEA, OEA; experiment: brain lipid profile of KML29-treated rats; format: in vivo, rat; conditions: 1–40 mg kg^−1 i.p., 4 h
# In short: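 Wistar rats were given the test compound i.p. (1–40 mg kg−1, saline:emulphor:ethanol 18:1:1 vehicle) or vehicle and killed at 4 h. Brain 2-AG, AA, AEA, PEA and OEA levels were measured. Means ± SEM, n = 3 rats/group, with statistics against vehicle-treated rats.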
smiles,measurement,setting,value
O=C(OC(C(F)(F)F)C(F)(F)F)N1CCC(C(O)(c2ccc3c(c2)OCO3)c2ccc3c(c2)OCO3)CC1 [KML29],concentrations with inhibition of ABHD6,ABHD6 [1],> 1 µM
same,IC50,hMAGL,5.9 nM
same,inhibition of 2-AG hydrolysis,MAGL [2],potent inhibitor of 2-AG hydrolysis
same,"brain FAAH inhibition, chronic dosing","FAAH [3]; 40 mg kg^−1 p.o., six days",selectively inhibited MAGL without any effect on FAAH
same,selectivity over brain FAAH,"FAAH [3]; all doses tested 1–40 mg kg^−1 p.o., 4 h",complete selectivity over FAAH
same,selectivity for MAGL over FAAH during time course,"FAAH [3]; single oral dose 20 mg kg^−1, 24 h time course",complete selectivity for MAGL over FAAH
same,"brain 2-AG and NAE levels, chronic dosing","[4]; 40 mg kg^−1 p.o., six days","selectively raise 2-AG, but not NAE levels"
same,peak increase in brain 2-AG over vehicle controls,"[4]; 20 and 40 mg kg^−1 p.o., 4 h",~ 10 fold
same,"brain levels of AEA, PEA and OEA","[4]; all tested doses p.o., 4 h",unaltered
same,change in brain 2-AG,"[4]; doses as low as 5 mg kg^−1 p.o., 4 h",significant elevations
same,change in brain arachidonic acid (AA),"[4]; p.o., 4 h, concomitant with 2-AG elevations",significant reductions
same,time of maximal elevations of 2-AG and reductions of AA in brain,[4]; single oral dose 20 mg kg^−1,1 h
same,brain AEA levels during time course,"[4]; single oral dose 20 mg kg^−1, 24 h period",unaltered
same,residual MAGL activity in brain proteomes (substrate assay),MAGL [5],dose-dependent inhibition of MAGL
same,residual FAAH activity in brain proteomes (substrate assay),FAAH [6],lack of any effect on FAAH
same,MAGL inhibition in peripheral tissues,MAGL [7],near-complete blockade of MAGL
same,cross-reactivity with brain ABHD6,ABHD6 [8],without any detectable cross-reactivity
same,brain AA levels,[9],decrease proportionally with the elevations in 2-AG
same,"brain AEA, PEA, or OEA",[9],without alteration
same,elevations in brain 2-AG,[9],approximately 10 fold
